Measurements published in ChEMBL document CHEMBL1137141, “Synthesis of new coumarin 3-(N-aryl) sulfonamides and their anticancer activity” (2004).

Tests used:
Assay type in all cases: functional
BT-20 = experiment: Concentration required to inhibit growth of BT20 cells by 50% after 96h of treatment; conditions: Homo sapiens, BT-20, 96 h
Summary of the method: (§1)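 Cells (1 × 10⁵) were plated in 6-well dishes. Test agents were added 24 h later at five concentrations over a 2-log span (1–100 µM) and left on continuously for 96 h. Viable cells were counted by trypan blue exclusion on a hemacytometer and expressed as a percentage of DMSO-treated wells. GI50 was read from dose–response curves of % cells versus concentration.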

K562 = experiment: Concentration required to inhibit growth of K562 cells by 50% after 96h of treatment; conditions: Homo sapiens, K562, 96 h; summary of the method: as §1
DLD-1 = experiment: Concentration required to inhibit growth of DLD-1 cells by 50% after 96h of treatment; conditions: Homo sapiens, DLD-1, 96 h; summary of the method: as §1
DU-145 = experiment: Concentration required to inhibit growth of DU145 cells by 50% after 96h of treatment; conditions: Homo sapiens, DU-145, 96 h; summary of the method: as §1
NCI-H157 = experiment: Concentration required to inhibit growth of H157 cells by 50% after 96h of treatment; conditions: Homo sapiens, NCI-H157, 96 h; summary of the method: as §1

| SMILES | GI50 (BT-20) [µM] | GI50 (K562) [µM] | GI50 (DLD-1) [µM] | GI50 (DU-145) [µM] | GI50 (NCI-H157) [µM] |
| --- | --- | --- | --- | --- | --- |
| CCOc1cccc2cc(S(=O)(=O)Nc3ccc(F)c(N)c3)c(=O)oc12 | 54 | 42 | 80 | 48 | 72 |
| COc1ccc(NS(=O)(=O)c2cc3cc(Cl)ccc3oc2=O)cc1O | 65 | 51 | 82 | 42 | 76 |
| CCOc1cccc2cc(S(=O)(=O)Nc3ccc(OC)cc3)c(=O)oc12 | 52 | 48 | 78 | 57 | 74 |
| COc1ccc2oc(=O)c(S(=O)(=O)Nc3ccc(F)c(N)c3)cc2c1 | 68 | 44 | 92 | 56 | 78 |
| CCOc1cccc2cc(S(=O)(=O)Nc3ccc(Br)cc3)c(=O)oc12 | 64 | 58 | 85 | 52 | 74 |

Stronger by GI50 (BT-20), values ahead:

| GI50 (BT-20) [µM] | GI50 (K562) [µM] | GI50 (DLD-1) [µM] | GI50 (DU-145) [µM] | GI50 (NCI-H157) [µM] | SMILES |
| --- | --- | --- | --- | --- | --- |
| 27 | 23 | 32 | 22 | 28 | COc1ccc(NS(=O)(=O)c2cc3cc(Cl)ccc3oc2=O)cc1 |
| 12 | 16 | 14 | 12 | 15 | O=c1oc2c(Br)cccc2cc1S(=O)(=O)Nc1ccc(Br)cc1 |
| 17 | 11 | 18 | 14 | 16 | O=c1oc2c(Cl)cccc2cc1S(=O)(=O)Nc1ccc(Br)cc1 |
| 18 | 27 | 38 | 25 | 32 | COc1ccc2oc(=O)c(S(=O)(=O)Nc3ccc(Br)cc3)cc2c1 |
| 16 | 14 | 20 | 15 | 18 | COc1ccc(NS(=O)(=O)c2cc3cccc(Br)c3oc2=O)cc1 |
